Measurements as given in ChEMBL document CHEMBL4311979, “Structural isomers of cinnamic hydroxamic acids block HCV replication via different mechanisms” (Eur J Med Chem, 2019).

Assays:
[1] = target: T1, Histone deacetylase 1/2/3 (Homo sapiens) (UniProt Q13547+O15379+Q92769); assay: Inhibition of HDAC1/2/3 in human HuH7-luc/neo cells assessed as ratio of H3K9/14ac content to the content of unmodified histone H3 at 3 uM incubated for 24 hrs by Western blot analysis relative to control; format: cell-based
Summary of the method: (§1)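 Huh7-luc/neo cells were dosed after 24 h at 40-50% monolayer and exposed to compound for 24 h at 37 °C in 5% CO2. For α-tubulin and SMC3, cells were PBS-washed and lysed. Histone H3 was acid-extracted: TEB buffer with 0.5% Triton X-100, then 0.2 M HCl overnight at 4 °C, then neutralized. Western blots were blocked in 5% milk/PBST with overnight primary antibody at 4 °C. Values are acetylated/total normalized ratios versus control.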

[2] = Therapeutic index, ratio of CC50 for human HuH7 cells to EC50 for HCV infected in human HuH7-luc/neo cells; format: toxicity, cell-based; conditions: HuH7 cells (CC50) and HCV-infected HuH7-luc/neo cells (EC50)
[3] = target: T1, Histone deacetylase 1/2/3 (Homo sapiens); assay: Inhibition of HDAC1/2/3 in human HuH7-luc/neo cells assessed as ratio of H3K9/14ac content to the content of unmodified histone H3 at 1 uM incubated for 24 hrs by Western blot analysis relative to control; format: cell-based; summary of the method: as §1
Hepatitis C virus = assay: Antiviral activity against HCV infected in human HuH7-luc/neo cells assessed as inhibition of viral replicon propagation incubated for 3 days by luciferase reporter gene assay; format: functional, organism-based, Hepacivirus hominis; conditions: 72 h
Summary of the method: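 Huh7-luc/neo cells carrying a full-length HCV replicon with a luciferase gene. Cells were reseeded without G418 and dosed at 30-40% monolayer (48 h) over a range of concentrations. Incubation was 72 h at 37 °C in 5% CO2. Cells were then PBS-washed and lysed, and luciferase chemiluminescence was read. EC50 is the mean and standard deviation of at least four independent experiments.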

[4] = Cytotoxicity against human HuH7 cells assessed as reduction in cell viability incubated for 3 days by MTT assay; format: cell-based, Huh-7
Summary of the method: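 Huh7 cells were reseeded and dosed over a range of concentrations after 24 h (30-40% monolayer). Incubation was three days at 37 °C in 5% CO2, and viability was read by MTT. CC50 is the mean and standard deviation of at least six independent experiments.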

[5] = target: T2, Protein deacetylase HDAC6 (Homo sapiens) (UniProt Q9UBN7); assay: Inhibition of HDAC6 in human HuH7-luc/neo cells assessed as ratio of alphaTubK40ac content to the content of unmodified alpha-tubulin at 3 uM incubated for 24 hrs by Western blot analysis relative to control; format: cell-based; summary of the method: as §1
T2 sequence (whole entry): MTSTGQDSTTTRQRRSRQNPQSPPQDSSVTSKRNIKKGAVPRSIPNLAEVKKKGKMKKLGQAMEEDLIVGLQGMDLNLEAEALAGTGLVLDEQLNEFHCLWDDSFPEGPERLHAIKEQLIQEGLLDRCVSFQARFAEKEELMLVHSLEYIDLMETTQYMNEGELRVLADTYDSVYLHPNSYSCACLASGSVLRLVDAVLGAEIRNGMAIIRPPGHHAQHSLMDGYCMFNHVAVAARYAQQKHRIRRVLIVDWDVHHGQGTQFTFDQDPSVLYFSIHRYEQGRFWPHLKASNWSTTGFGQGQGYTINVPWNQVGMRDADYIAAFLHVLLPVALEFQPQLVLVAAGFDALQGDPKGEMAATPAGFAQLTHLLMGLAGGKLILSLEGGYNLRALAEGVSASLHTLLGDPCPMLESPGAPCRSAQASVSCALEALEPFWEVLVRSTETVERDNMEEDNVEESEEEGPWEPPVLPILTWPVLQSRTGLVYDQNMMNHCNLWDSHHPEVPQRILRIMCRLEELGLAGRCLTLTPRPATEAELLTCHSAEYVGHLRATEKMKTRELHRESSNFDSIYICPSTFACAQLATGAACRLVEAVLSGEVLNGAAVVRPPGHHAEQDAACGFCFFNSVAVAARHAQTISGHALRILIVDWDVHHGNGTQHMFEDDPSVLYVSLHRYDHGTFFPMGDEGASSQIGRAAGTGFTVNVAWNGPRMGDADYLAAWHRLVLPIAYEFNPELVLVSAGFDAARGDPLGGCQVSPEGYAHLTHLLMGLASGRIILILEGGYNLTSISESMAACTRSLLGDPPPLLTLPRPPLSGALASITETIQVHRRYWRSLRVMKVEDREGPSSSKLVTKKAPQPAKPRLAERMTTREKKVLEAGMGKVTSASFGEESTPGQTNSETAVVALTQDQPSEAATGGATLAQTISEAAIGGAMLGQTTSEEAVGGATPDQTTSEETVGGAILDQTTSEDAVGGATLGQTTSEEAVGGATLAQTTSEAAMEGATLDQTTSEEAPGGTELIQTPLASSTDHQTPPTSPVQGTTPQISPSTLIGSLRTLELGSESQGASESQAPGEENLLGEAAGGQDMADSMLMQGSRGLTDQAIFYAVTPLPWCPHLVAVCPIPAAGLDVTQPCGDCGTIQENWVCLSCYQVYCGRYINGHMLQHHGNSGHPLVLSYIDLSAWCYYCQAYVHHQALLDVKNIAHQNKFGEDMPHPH

[6] = target: T2, Protein deacetylase HDAC6 (Homo sapiens); assay: Inhibition of HDAC6 in human HuH7-luc/neo cells assessed as ratio of alphaTubK40ac content to the content of unmodified alpha-tubulin at 1 uM incubated for 24 hrs by Western blot analysis relative to control; format: cell-based; summary of the method: as §1
[7] = target: T3, Histone deacetylase 8 (Homo sapiens) (UniProt Q9BY41); assay: Inhibition of HDAC8 in human HuH7-luc/neo cells assessed as ratio of SMC3K105/106ac content to the content of unmodified SMC3 at 3 uM incubated for 24 hrs by Western blot analysis relative to control; format: cell-based; summary of the method: as §1
T3 sequence (whole entry): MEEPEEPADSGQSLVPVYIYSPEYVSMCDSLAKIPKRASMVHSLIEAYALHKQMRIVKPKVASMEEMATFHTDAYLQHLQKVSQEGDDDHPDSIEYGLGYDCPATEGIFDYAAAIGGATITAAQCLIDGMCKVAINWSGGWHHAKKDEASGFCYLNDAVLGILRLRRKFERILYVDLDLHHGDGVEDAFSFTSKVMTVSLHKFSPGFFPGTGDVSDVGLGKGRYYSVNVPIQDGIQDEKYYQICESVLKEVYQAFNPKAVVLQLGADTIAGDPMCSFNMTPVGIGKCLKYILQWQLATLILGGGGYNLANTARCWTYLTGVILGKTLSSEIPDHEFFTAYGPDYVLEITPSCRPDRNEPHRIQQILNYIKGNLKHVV

[8] = target: T3, Histone deacetylase 8 (Homo sapiens); assay: Inhibition of HDAC8 in human HuH7-luc/neo cells assessed as ratio of SMC3K105/106ac content to the content of unmodified SMC3 at 10 uM incubated for 24 hrs by Western blot analysis relative to control; format: cell-based; summary of the method: as §1
[9] = target: T3, Histone deacetylase 8 (Homo sapiens); assay: Inhibition of HDAC8 in human HuH7-luc/neo cells assessed as ratio of SMC3K105/106ac content to the content of unmodified SMC3 at 1 uM incubated for 24 hrs by Western blot analysis relative to control; format: cell-based; summary of the method: as §1
[10] = target: T3, Histone deacetylase 8 (Homo sapiens); assay: Inhibition of HDAC8 in human HuH7-luc/neo cells assessed as ratio of SMC3K105/106ac content to the content of unmodified SMC3 at 0.3 uM incubated for 24 hrs by Western blot analysis relative to control; format: cell-based; summary of the method: as §1
[11] = target: T3, Histone deacetylase 8 (Homo sapiens); assay: Inhibition of HDAC8 in human HuH7-luc/neo cells assessed as ratio of SMC3K105/106ac content to the content of unmodified SMC3 at 0.1 uM incubated for 24 hrs by Western blot analysis relative to control; format: cell-based; summary of the method: as §1
[12] = target: T1, Histone deacetylase 1/2/3 (Homo sapiens); assay: Inhibition of HDAC1/2/3 in human HuH7-luc/neo cells assessed as ratio of H3K9/14ac content to the content of unmodified histone H3 at 0.3 uM incubated for 24 hrs by Western blot analysis relative to control; format: cell-based; summary of the method: as §1
[13] = target: T2, Protein deacetylase HDAC6 (Homo sapiens); assay: Inhibition of HDAC6 in human HuH7-luc/neo cells assessed as ratio of alphaTubK40ac content to the content of unmodified alpha-tubulin at 0.3 uM incubated for 24 hrs by Western blot analysis relative to control; format: cell-based; summary of the method: as §1

SMILES	fold change (FC) [1]	selectivity ratio [2]	fold change (FC) [3]	EC50 (Hepatitis C virus) [µM]	CC50 at 72 h [4] [µM]	fold change (FC) [5]	fold change (FC) [6]	fold change (FC) [7]	fold change (FC) [8]	fold change (FC) [9]	fold change (FC) [10]	fold change (FC) [11]	fold change (FC) [12]	fold change (FC) [13]
COc1cccc(/C=C/C(=O)NO)c1	1.69	30	1.45	0.57	17	3.3	2.13	–	–	–	–	–	–	–
O=C(/C=C/c1ccccc1OCc1ccccc1)NO	1.48	120	0.95	0.25	31	1.99	2.46	2.16	3.14	1.61	1.19	1.51	–	–
O=C(/C=C/c1ccc(Oc2ccccc2)cc1)NO	2.58	370	1.69	0.054	20	2.58	2.22	0.83	0.73	–	–	–	1.53	2.09
O=C(/C=C/c1cccc(OCc2ccccc2)c1)NO	14.1	37	8.42	0.18	6.6	10.6	7.34	0.82	0.83	–	–	–	–	–
O=C(/C=C/c1ccccc1OCCOc1ccccc1)NO	1.94	120	1.47	0.37	45	0.69	0.5	3.18	2.87	2.14	2.07	1.58	–	–
O=C(/C=C/c1ccccc1OCCc1ccccc1)NO	4.34	260	2.39	0.32	83	0.8	0.64	3.17	3.78	1.98	2.03	1.84	–	–
O=C(/C=C/c1ccc(OCCOc2ccccc2)cc1)NO	15.4	91	11.2	0.063	5.7	6.35	3.73	0.84	1.13	–	–	–	4.04	0.86
COc1ccc(/C=C/C(=O)NO)cc1	1.85	27	1.35	0.56	15	5.1	3.57	–	–	–	–	–	–	0.55
O=C(/C=C/c1cccc(Oc2ccccc2)c1)NO	1.9	50	1.75	0.4	20	3.79	2.58	0.54	1.02	–	–	–	1.27	1.54
O=C(/C=C/c1ccccc1Oc1ccccc1)NO	1.46	165	0.9	0.4	66	1.01	0.74	2.66	3.14	2.15	2.03	1.7	0.62	–
O=C(/C=C/c1ccc(OCc2ccccc2)cc1)NO	4.83	240	4.23	0.042	9.9	8.86	4.92	0.93	0.67	–	–	–	–	1.63
O=C(/C=C/c1ccc(OCCc2ccccc2)cc1)NO	9.6	120	9	0.13	16	2.55	0.5	0.52	0.41	–	–	–	4.3	0.52
O=C(/C=C/c1cccc(OCCOc2ccccc2)c1)NO	20.2	55	7.5	0.11	6	7.72	3.33	0.89	1.44	–	–	–	–	–
O=C(/C=C/c1cccc(OCCc2ccccc2)c1)NO	11.2	41	8.55	0.3	12	4.34	3.53	0.7	0.58	–	–	–	–	–
COc1ccccc1/C=C/C(=O)NO	1.56	27	1.16	1.1	30	1.45	0.75	–	–	–	–	–	–	–
